Assay results published in ChEMBL document CHEMBL1629690, “Development of hexadecyloxypropyl tenofovir (CMX157) for treatment of infection caused by wild-type and nucleoside/nucleotide-resistant HIV” (Antimicrob Agents Chemother, 2010).

Tested on: Human immunodeficiency virus 1
Assay: Antiviral activity against HIV1 isolate 160 harboring reverse transcriptase S68G/V75(I/T)/F77L/Y115F/F116Y /Q151M mutant gene by phenosense assay
Format: functional, organism-based
Conditions: Human immunodeficiency virus 1, isolate 160
In short: (§1)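 Recombinant-virus PhenoSense HIV assay run on a panel of 30 NRTI-resistant HIV-1 mutants and two wild-type viruses. Each virus is tested across increasing drug concentrations to give an inhibition curve and EC50. Fold change is the test recombinant EC50 divided by the EC50 of the drug-sensitive wild-type reference virus.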

Row | Structure (SMILES) | EC50 [nM]
1 | Cc1cn([C@H]2C[C@H](N=[N+]=[N-])[C@@H](CO)O2)c(=O)[nH]c1=O [ZIDOVUDINE] | 2500

Tested on: Human immunodeficiency virus 1
Assay: Antiviral activity against HIV1 isolate 166 harboring reverse transcriptase L74V mutant gene obtained as site-directed mutant of NL4-3 by phenosense assay
Format: functional, organism-based
Conditions: Human immunodeficiency virus 1, isolate 166
In short: as §1

Row | Structure (SMILES) | EC50 [nM]
2 | Cc1cn([C@H]2C[C@H](N=[N+]=[N-])[C@@H](CO)O2)c(=O)[nH]c1=O [ZIDOVUDINE] | 14

Tested on: Human immunodeficiency virus 1
Assay: Antiviral activity against HIV1 isolate 157 harboring reverse transcriptase L74V/M184V mutant gene by phenosense assay relative to wild type
Format: functional
Conditions: not given
In short: as §1

Row | Structure (SMILES) | fold change (FC)
3 | Cc1cn([C@H]2C[C@H](N=[N+]=[N-])[C@@H](CO)O2)c(=O)[nH]c1=O [ZIDOVUDINE] | 0.22

Tested on: Human immunodeficiency virus 1
Assay: Antiviral activity against HIV1 isolate 060 harboring reverse transcriptase M41L/D67N/K70R/L210W/T215Y/K219E mutant gene by phenosense assay relative to wild type
Format: functional
Conditions: not given
In short: as §1

Row | Structure (SMILES) | fold change (FC)
4 | Cc1cn([C@H]2C[C@H](N=[N+]=[N-])[C@@H](CO)O2)c(=O)[nH]c1=O [ZIDOVUDINE] | 400

Tested on: Human immunodeficiency virus 1
Assay: Antiviral activity against HIV1 52534-2 harboring reverse transcriptase 41L//74V/210W/215Y/184V/69SSS mutant gene infected in human PBMC by ELISA
Format: functional, organism-based
Conditions: Human immunodeficiency virus 1, 52534-2
In short: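 Fresh PBMCs pooled from at least two HIV- and HBV-seronegative donors, stimulated with PHA 4 μg/ml for 48–72 h and kept in rhIL-2 20 U/ml. Seeded at 5 × 10^4 cells/well and infected with RT-mutant HIV-1 clones at MOI ~0.1. Nine compound concentrations, triplicate wells, 7-day incubation. EC50 reported as mean ± SD of one to three independent experiments.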

Row | Structure (SMILES) | EC50 [nM]
5 | Cc1cn([C@H]2C[C@H](N=[N+]=[N-])[C@@H](CO)O2)c(=O)[nH]c1=O [ZIDOVUDINE] | 350

Tested on: Human immunodeficiency virus 1
Assay: Antiviral activity against HIV1 isolate 220 harboring reverse transcriptase K70E/M184V mutant gene by phenosense assay
Format: functional, organism-based
Conditions: Human immunodeficiency virus 1, isolate 220
In short: (§2)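 PhenoSense HIV recombinant virus assay: patient-derived HIV-1 with major NRTI resistance mutations tested against increasing drug concentrations to give inhibition curves. EC50 is the concentration giving 50% inhibition. Fold change is the test recombinant EC50 divided by the EC50 of a drug-sensitive wild-type reference virus. Panel of 30 NRTI-resistant isolates plus two wild-type viruses.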

Row | Structure (SMILES) | EC50 [nM]
6 | Cc1cn([C@H]2C[C@H](N=[N+]=[N-])[C@@H](CO)O2)c(=O)[nH]c1=O [ZIDOVUDINE] | 4

Tested on: Human immunodeficiency virus 1
Assay: Antiviral activity against HIV1 isolate 188 harboring reverse transcriptase T215Y/M184V mutant gene by phenosense assay relative to wild type
Format: functional
Conditions: not given
In short: as §1

Row | Structure (SMILES) | fold change (FC)
7 | Cc1cn([C@H]2C[C@H](N=[N+]=[N-])[C@@H](CO)O2)c(=O)[nH]c1=O [ZIDOVUDINE] | 2.6

Tested on: Human immunodeficiency virus 1
Assay: Antiviral activity against HIV1 isolate 174 harboring reverse transcriptase M184V mutant gene obtained as site-directed mutant of NL4-3 by phenosense assay
Format: functional, organism-based
Conditions: Human immunodeficiency virus 1, isolate 174
In short: as §1

Row | Structure (SMILES) | EC50 [nM]
8 | Cc1cn([C@H]2C[C@H](N=[N+]=[N-])[C@@H](CO)O2)c(=O)[nH]c1=O [ZIDOVUDINE] | 9

Tested on: Human immunodeficiency virus 1
Assay: Antiviral activity against HIV1 isolate 185 harboring reverse transcriptase T215Y mutant gene by phenosense assay
Format: functional, organism-based
Conditions: Human immunodeficiency virus 1, isolate 185
In short: as §1

Row | Structure (SMILES) | EC50 [nM]
9 | Cc1cn([C@H]2C[C@H](N=[N+]=[N-])[C@@H](CO)O2)c(=O)[nH]c1=O [ZIDOVUDINE] | 1000

Tested on: Human immunodeficiency virus 1
Assay: Antiviral activity against HIV1 isolate 066 harboring reverse transcriptase 184V mutant gene by phenosense assay
Format: functional, organism-based
Conditions: Human immunodeficiency virus 1, isolate 066
In short: as §1

Row | Structure (SMILES) | EC50 [nM]
10 | Cc1cn([C@H]2C[C@H](N=[N+]=[N-])[C@@H](CO)O2)c(=O)[nH]c1=O [ZIDOVUDINE] | 17

Tested on: Human immunodeficiency virus 1
Assay: Antiviral activity against HIV1 isolate 058 harboring reverse transcriptase M41L/D67N/K70R/L210W/T215F/K219Q mutant gene by phenosense assay relative to wild type
Format: functional
Conditions: not given
In short: as §1

Row | Structure (SMILES) | fold change (FC)
11 | Cc1cn([C@H]2C[C@H](N=[N+]=[N-])[C@@H](CO)O2)c(=O)[nH]c1=O [ZIDOVUDINE] | 350

Tested on: Human immunodeficiency virus 1
Assay: Antiviral activity against HIV1 isolate 204 harboring reverse transcriptase M41L/L210W/T215Y/M184V mutant gene by phenosense assay
Format: functional, organism-based
Conditions: Human immunodeficiency virus 1, isolate 204
In short: as §2

Row | Structure (SMILES) | EC50 [nM]
12 | Cc1cn([C@H]2C[C@H](N=[N+]=[N-])[C@@H](CO)O2)c(=O)[nH]c1=O [ZIDOVUDINE] | 110

Tested on: Human immunodeficiency virus 1
Assay: Antiviral activity against HIV1 isolate 058 harboring reverse transcriptase M41L/D67N/K70R/L210W/T215F/K219Q mutant gene by phenosense assay
Format: functional, organism-based
Conditions: Human immunodeficiency virus 1, isolate 058
In short: as §1

Row | Structure (SMILES) | EC50 [nM]
13 | Cc1cn([C@H]2C[C@H](N=[N+]=[N-])[C@@H](CO)O2)c(=O)[nH]c1=O [ZIDOVUDINE] | 9600

Tested on: Human immunodeficiency virus 1
Assay: Antiviral activity against HIV1 isolate 061 harboring reverse transcriptase M41L/D67N/K70R/M184V/L210W/T215Y/K219E mutant gene by phenosense assay relative to wild type
Format: functional
Conditions: not given
In short: as §1

Row | Structure (SMILES) | fold change (FC)
14 | Cc1cn([C@H]2C[C@H](N=[N+]=[N-])[C@@H](CO)O2)c(=O)[nH]c1=O [ZIDOVUDINE] | 58

Tested on: Human immunodeficiency virus 1
Assay: Antiviral activity against HIV1 isolate 185 harboring reverse transcriptase T215Y mutant gene by phenosense assay relative to wild type
Format: functional
Conditions: not given
In short: as §1

Row | Structure (SMILES) | fold change (FC)
15 | Cc1cn([C@H]2C[C@H](N=[N+]=[N-])[C@@H](CO)O2)c(=O)[nH]c1=O [ZIDOVUDINE] | 38

Tested on: Human immunodeficiency virus 1
Assay: Antiviral activity against HIV1 isolate 166 harboring reverse transcriptase L74V mutant gene obtained as site-directed mutant of NL4-3 by phenosense assay relative to wild type
Format: functional
Conditions: not given
In short: as §1

Row | Structure (SMILES) | fold change (FC)
16 | Cc1cn([C@H]2C[C@H](N=[N+]=[N-])[C@@H](CO)O2)c(=O)[nH]c1=O [ZIDOVUDINE] | 0.5
